The values that follow come from ChEMBL document CHEMBL1138620, “Synthesis and antiproliferative evaluation of pyrazolo[1,5-a]-1,3,5-triazine myoseverin derivatives” (Bioorg Med Chem, 2009).

The source made the active and inactive calls. The rule behind the calls is not given here.

Experiment [1] has as its system SW480. Briefly: Cytotoxicity against human SW480 cells after 72 hrs by MTT assay. It counts as functional, cell-based. Conditions: SW480, 72 h. The essentials: (§1)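 Cells (5 × 10^3/well) were seeded and incubated 24 h before drug addition, then exposed for 72 h. MTT was added (5 mg/mL stock) and growth was taken as absorbance relative to untreated wells. IC50 is the dose giving 50% growth inhibition. Three experiments were run, each in triplicate. Media: D-MEM with 10% FCS for MCF-7, HCT116, SW48 and SW480; RPMI1640 with 10% FCS for Mes-sa and CEM.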
A general note: Tetrazolium dyes change colour on reduction, which living cells bring about.

Experiment [2] deals with HCT-116. Description: Cell cycle arrest in human HCT116 cells assessed as accumulation at G1 phase at 30 uM after 24 hrs by flow cytometry. It counts as functional. The essentials:
(§2)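 Colorectal lines were cultured in D-MEM with 10% FCS and treated at 30 µM for 24 h. Cells (10^6/mL) were resuspended in propidium iodide solution, held at 4 °C overnight and analysed by flow cytometry for DNA content. Values are means of three experiments ± SD.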
(In flow cytometry, cells or beads pass a laser one at a time.)

The nature of experiment [3]: Cytotoxicity against human MES-SA cells after 72 hrs by MTT assay. It counts as functional, cell-based. The essentials: as §1
Experiment [4] can be described thus: Inhibition of tubulin polymerization in bovine brain. Details: species or system Bos taurus. The essentials:
(§3)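 Purified bovine brain tubulin (29 µM) was added to PEM buffer (100 mM PIPES, 1 mM MgCl2, 1 mM EGTA) with increasing inhibitor concentrations, up to 100 µM, in DMSO at equal DMSO levels. Polymerization was followed by absorbance at 340 nm for at least 1 h at 37 °C, and IC50 was taken from concentration–response plots.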

The test system of experiment [5] is SW480. Description: Cell cycle arrest in human SW480 cells assessed as accumulation at S phase at 30 uM after 24 hrs by flow cytometry. In kind it is functional. The essentials:
as §2

Experiment [6] deals with HeLa. Briefly: Antimitotic activity in human HeLa cells expressing GFP-tubulin assessed as block of G2/M phase after 24 hrs by flow cytometry. It counts as functional, cell-based. The essentials:
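HeLa cells were exposed to increasing inhibitor concentrations for 24 h. The percentage of G2/M cells was determined by flow cytometry, with nocodazole as the reference mitotic inhibitor.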

The subject of experiment [7] is CCRF-CEM. Description: Cytotoxicity against human CEM cells after 72 hrs by MTT assay. In kind it is functional, cell-based. The essentials: as §1
Experiment [8] has as its system SW48. Briefly: Cell cycle arrest in human SW48 cells assessed as accumulation at G1 phase at 30 uM after 24 hrs by flow cytometry. In kind it is functional. The essentials:
as §2

Experiment [9] has as its system HeLa. Description: Antimitotic activity in human HeLa cells expressing GFP-tubulin assessed as increase in aberration of mitotic spindle after 24 hrs by fluorescence microscopy. In kind it is functional, cell-based. Conditions: in the assay text read “6 hrs” for “24 hrs”. The essentials:
(§4)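 HeLa cells were grown in DMEM with 10% FBS at 37 °C in 5% CO2 and left to adhere for at least 36 h on poly-D-lysine-coated coverslips. Drugs were diluted in medium from 50 mM DMSO stocks. Cells were fixed with 1% paraformaldehyde then cold methanol and stained with anti-β-tubulin plus a FITC secondary, with propidium iodide counterstain. Aberrant spindles were scored as a percentage of total spindles counted.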

The subject of experiment [10] is HCT-116. Briefly: Cytotoxicity against human HCT116 cells after 72 hrs by MTT assay. In kind it is functional, cell-based. Conditions: HCT-116, 72 h. The essentials: as §1
Experiment [11] deals with MCF7. Description: Cytotoxicity against human MCF7 cells after 72 hrs by MTT assay. In kind it is functional, cell-based. The note with it: MCF7, 72 h. The essentials:
as §1

Experiment [12] deals with HeLa. Description: Antimitotic activity in human HeLa cells expressing GFP-tubulin assessed as induction of mitotic deffects by flow cytometry. It counts as functional, cell-based.
Experiment [13] relates to SW48. Briefly: Cell cycle arrest in human SW48 cells assessed as accumulation at G2/M phase at 30 uM after 24 hrs by flow cytometry. It counts as functional. The essentials:
as §2

Experiment [14] relates to SW480. Description: Cell cycle arrest in human SW480 cells assessed as accumulation at G1 phase at 30 uM after 24 hrs by flow cytometry. It counts as functional. Summed up: as §2
In experiment [15] the test system is SW48. Briefly: Cell cycle arrest in human SW48 cells assessed as accumulation at S phase at 30 uM after 24 hrs by flow cytometry. In kind it is functional. Summed up: as §2
In experiment [16] the test system is SW48. Description: Cytotoxicity against human SW48 cells after 72 hrs by MTT assay. It counts as functional, cell-based. Conditions: SW48, 72 h. Summed up:
as §1

Experiment [17] relates to SW480. Description: Cell cycle arrest in human SW480 cells assessed as accumulation at G2/M phase at 30 uM after 24 hrs by flow cytometry. It counts as functional. Summed up:
as §2

In experiment [18] the test system is HCT-116. Description: Cell cycle arrest in human HCT116 cells assessed as accumulation at S phase at 30 uM after 24 hrs by flow cytometry. It counts as functional. Summed up:
as §2

Experiment [19] relates to HeLa. Description: Antimitotic activity in human HeLa cells expressing GFP-tubulin assessed as aberration of mitotic spindle at 12 uM after 24 hrs by fluorescence microscopy. It counts as functional. Conditions: in the assay text read “6 hrs” for “24 hrs”. Summed up:
as §4

Experiment [20] concerns HCT-116. Description: Cell cycle arrest in human HCT116 cells assessed as accumulation at G2/M phase at 30 uM after 24 hrs by flow cytometry. In kind it is functional. The essentials: as §2
Experiment [21] is filed under the species Bos taurus. Description: Inhibition of tubulin polymerization in bovine brain relative to baseline. The note with it: concentration not given here. Summed up: as §3
The test system of experiment [22] is HeLa. Description: Antimitotic activity in human HeLa cells expressing GFP-tubulin assessed as induction of mitotic deffects at 50 uM by flow cytometry. It counts as functional, cell-based.
The test system of experiment [23] is HeLa. Briefly: Antimitotic activity in human HeLa cells expressing GFP-tubulin assessed as collapse of spindle microtubule at 12 uM.

As a reminder, the IC50 is the point on the concentration scale where inhibition reaches its midpoint. A high value points to weaker potency in that assay. A word on the inhibition: it is the percentage by which the read-out fell short of the control. Read a low inhibition as a response near the control.

On to `COc1ccc(CNc2nc(NCc3ccc(OC)cc3)n3nccc3n2)cc1`, for which the IC50 turned out to be 8.1 µM in experiment [1]; 45 µM in experiment [3]; 3.4 µM in [4]; 13 µM in experiment [7]; 6.2 µM in experiment [10]; 34 µM in [11]. The molecule also displayed an IC50 in [16] of 5.2 µM. The Activity in experiment [2] is 19%; in experiment [5], 15%; in experiment [8] it was 16%; in experiment [9], “Dose-dependent effect”; in experiment [13] it was 62%; in experiment [14], 43%. In addition, the Activity in [15] turned out to be 21%; in [17], 42%; in [18] it was 29%; in experiment [19], 100%; in [20], 51%. Also, the outcome in experiment [6] and in experiment [12] was Active.

On to `COc1ccc(CNc2nc(NCc3ccc(OC)cc3)n3ncc(Br)c3n2)cc1`, for which the IC50 worked out at 26.5 µM in experiment [1]; 43 µM in experiment [3]; 38.5 µM in [7]; 25 µM in experiment [10]; 35.5 µM in [11]; 7.5 µM in [16]. In experiment [21], the inhibition came to 50%. Besides, the Activity in experiment [2] amounted to 44%; in experiment [5], 9%; in experiment [8] it was 50%; in [13] it was 42.5%; in experiment [14], 62%; in experiment [15], 0.5%. The Activity stood at 28% in experiment [17], 0.5% in [18] and 55.5% in [20]. Further, the result in experiment [22] was inactive.

For `COc1ccc(CNc2nc(NCc3ccc(OC)cc3)c3ncn(C(C)C)c3n2)cc1` [MYOSEVERIN], the IC50 stood at 4.8 µM in experiment [1]; 8.5 µM in [3]; 3.6 µM in [4]; 5.7 µM in experiment [7]; 3.3 µM in [10]; 11.5 µM in experiment [11]. This molecule yielded an IC50 in experiment [16] of 2.7 µM. Besides, the Activity in [2] is 1.8%; in experiment [5] it was 3%; in [8], 1%; in [9], “Dose-dependent effect”; in experiment [13], 98%; in [14] it was 12.5%. Moreover, the Activity is given as 1% in [15]; 84.5% in [17]; 9.5% in experiment [18]; 100% in experiment [19]; 88% in [20]. Also, the result in experiment [6], in experiment [12] and in experiment [23] was Active.

Take `COc1ccc(CNc2nc(NCc3ccc(OC)cc3)n3ncc(C(C)C)c3n2)cc1`: the IC50 in experiment [1] amounted to 5.5 µM; in [3], 23 µM; in experiment [4], 3.6 µM; in [7] it was 5.4 µM; in experiment [10], 4.6 µM; in experiment [11], 51.5 µM. Moreover, in experiment [16], the IC50 stood at 2.6 µM. Moreover, the Activity was 8% in experiment [2]; 5.9% in experiment [5]; 22.4% in [8]; “Dose-dependent effect” in experiment [9]; 75.4% in [13]; 3% in experiment [14]. In addition, the Activity in [15] was determined as 1.3%; in experiment [17], 91.2%; in experiment [18], 2.8%; in [19] it was 100%; in experiment [20], 89.3%. The outcome in experiment [6] and in [12] was Active.
